Screening data (PubChem BioAssay)
A selection: hits, their analogues and other compounds. The true share with any hit is near 2.1%.
TDP2 inh: TDP2 (human) inhibition, absorbance primary screen | recombinant TDP2, T5PNP hydrolysis, p-nitrophenol absorbance 415 nm | inhibition, % at 12.8 µM | actives 0.34% (n = 370,000);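 active = inhibition above the mean of all tested compounds plus 3 SD, set per campaign, cut at about 25% in these data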;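 also: 0% = DMSO with enzyme and 100% = buffer with substrate but no TDP2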
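System: recombinant human TDP2 / Amount: 120 nM TDP2 per well / Also added: 5 mM T5PNP chromogenic substrate / Doses: 12.8 µM single point, 1% DMSO / Incubation: 2 h at 37 °C / Detection: p-Nitrophenol epi absorbance / Evaluation: % inhibition relative to enzyme-containing and enzyme-free wells / Repeats: singlicate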
GSTO1 inh: counter-screen for RBBP9 inhibitors: inhibitors of human GSTO1; P78417; recombinant GSTO1, activity-based probe fluorescence polarization; inhibition, % at 5.96 µM; actives 1.1% (n = 300,000); AID 1974;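 active = inhibition above the campaign mean inhibition plus 3 SD, cut at about 35% in these data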;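 also: 0% = GSTO1-1 with DMSO and 100% = wells lacking GSTO1-1 enzyme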
Target sequence (P78417 whole entry, looked up): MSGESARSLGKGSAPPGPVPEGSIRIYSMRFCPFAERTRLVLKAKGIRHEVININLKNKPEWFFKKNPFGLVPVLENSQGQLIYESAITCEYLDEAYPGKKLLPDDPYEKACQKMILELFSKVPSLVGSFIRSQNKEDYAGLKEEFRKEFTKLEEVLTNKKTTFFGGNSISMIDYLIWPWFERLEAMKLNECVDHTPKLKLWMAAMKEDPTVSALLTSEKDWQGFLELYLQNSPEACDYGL
Apaf1 inhib: blocks human Apaf-1 apoptosome activity; O14727; reconstituted apoptosome caspase-3 activity, DEVD-Rh110 fluorescence; inhibition, % at 20 µM; actives 0.71% (n = 330,000); AID 489030; active = inhibition of at least 40% at 20 µM;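 also: plate controls were DMSO wells for no effect and DEVD-CHO caspase inhibitor wells for full effect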
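Material: reconstituted apoptosome with Apaf-1, cytochrome c, caspase-9, procaspase-3, dATP. Technique: Rh110 fluorescence intensity. Buffer or medium: pH 7.5 Hepes buffer with CHAPS, BSA, DTT. Times: 30 min plus 50 min, RT.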
PP5 inh: blocks human protein phosphatase 5 activity; inhibition, % at 6.7 µM; AID 1987; purified PP5c, OMFP substrate fluorescence; P53041; actives 0.18% (n = 320,000);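 active = inhibition above the campaign's mean inhibition across all tested compounds plus 3 SD, cut at about 9.5% in these data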;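 also: 0% = DMSO only and 100% = 100 µM cantharidin control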
PP1 inh: counter-screen for PP5 inhibitors: inhibitors of human PP1-alpha | P62136 | purified PP1alpha, OMFP fluorescence | inhibition, % at 6.7 µM | actives 0.9% (n = 320,000) | AID 2235;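 active = inhibition above the mean inhibition of all tested compounds plus 3 SD, computed separately for each screening campaign, cut at about 15% in these data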
Target sequence (P62136 whole entry, looked up): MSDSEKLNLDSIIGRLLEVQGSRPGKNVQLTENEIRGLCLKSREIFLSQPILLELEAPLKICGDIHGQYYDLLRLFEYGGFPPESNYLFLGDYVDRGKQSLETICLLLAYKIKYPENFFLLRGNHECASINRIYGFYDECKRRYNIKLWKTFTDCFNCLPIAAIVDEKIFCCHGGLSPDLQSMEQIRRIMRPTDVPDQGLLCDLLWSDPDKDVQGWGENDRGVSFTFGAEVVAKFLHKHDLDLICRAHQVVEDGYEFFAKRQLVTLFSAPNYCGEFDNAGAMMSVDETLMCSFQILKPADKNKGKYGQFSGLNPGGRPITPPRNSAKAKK
GSTO1 inh conf: GSTO1 (human) inhibition, confirmation; actives 54% (n = 2,400); recombinant GSTO1, probe fluorescence polarization; inhibition, % at 5.96 µM; AID 2176; shares compounds with GSTO1 inh;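 active = inhibition above the primary screen's cutoff, its mean inhibition plus 3 SD, cut at about 35% in these data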;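 also: loss of polarization as inhibitors block binding of rhodamine sulfonate ester activity probe; 0% = GSTO1 with DMSO and 100% = wells lacking GSTO1 enzyme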
GSTO1 recomb ABPP: blocks recombinant human glutathione S-transferase omega 1; shares compounds with GSTO1 inh; recombinant GSTO1, gel ABPP SE-Rh probe fluorescence; inhibition, % at 1 µM; actives 30% (n = 130); AID 463110;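 active = inhibition of the enzyme GSTO1 above about 75%, limit read from the data; inactive = inhibition below that limit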
Numbers without * were called inactive; . = no result given.

SMILES	TDP2 inh	GSTO1 inh	Apaf1 inhib	PP5 inh	PP1 inh	GSTO1 inh conf	others
CN(C(=S)Nc1ccc(Oc2ccccc2)cc1)c1ccc(O)cc1	7	79*	.	2	10	2
CN(C)c1ccc(NS(=O)(=O)c2ccc(-c3csnn3)cc2)cc1	-15	39*	-4	1	0	30
COc1ccc(S(=O)(=O)Nc2ccc3c(c2)CCC3)cc1	2	13	7	3	-1	.
Oc1ccc(-c2csc(-c3ccccc3)n2)cc1O	-15	39*	5	3	-3	2
COc1cc(/C=N/NC(=O)c2cncc(Br)c2)cc([N+](=O)[O-])c1O	-15	1	10	4	17*	.
CN1c2ccccc2C(C)(C)C12CC(CCl)=NO2 (centres undefined)	.	46*	6	1	-1	96*	GSTO1 recomb ABPP=64
COC(=O)CCC(=O)OC1(C)C(=O)C2=CN(CCCCO)C(c3ccc(OC)cc3)=CC2=C(Br)C1=O (centres undefined)	.	66*	80*	9	3	60*
CC(C)CCn1c(=O)c2ccccc2n2c(CCl)nnc12	5	81*	-12	1	-2	95*	GSTO1 recomb ABPP=81*
CCCCOCC1CN(Cc2ccccc2OC)S(=O)(=O)c2cc(Cl)ccc2O1 (centres undefined)	-4	.	.	.	.	.
CC(C)CNC(=O)OCc1cn(Cc2ccc(C(F)(F)F)cc2)nn1	0	.	.	.	.	.
CC(C)C[C@H](NC(=O)C1CCCC1)C(=O)N1CCC[C@H]1C(=O)NCc1ccccc1	-8	.	.	.	.	.
Cc1nn(C)c(C)c1NC(=O)CSc1nc(-c2ccccc2F)nc2c1cnn2-c1ccccc1	9	.	.	.	.	.
Cc1cc(C)c(NC(=O)COC(=O)c2ccc([N+](=O)[O-])s2)c(C)c1	-8	6	18	0	-10	.
O=C(CCCC(=O)Nc1cccc(Br)c1)N/N=C/c1cc([N+](=O)[O-])ccc1O	-16	-19	10	0	16*	.
CCCCN1C(=O)C(CC(=O)NCC2CCCCC2)CC(C(=O)N2CCCCCC2)=C1C (centres undefined)	1	.	.	.	.	.
CCCCCCCCCCCCCCCC[n+]1ccccc1	3	.	.	.	.	.
COc1cc([N+](=O)[O-])cc(/C=N/NC(=O)c2cncc(Br)c2)c1O	-12	-3	-13	0	10	.
O=S(=O)(Nc1cc(Sc2cccc3cccnc23)c(O)c2ccccc12)c1ccc(F)cc1	24	57*	.	-1	-2	25
Cc1cccc(C)c1NC(=S)N=Nc1c(O)n(C)c2ccc(S(=O)(=O)N3CCOCC3)cc12	13	1	10	2	-2	.
CC1=NN(c2cccc(C(=O)O)c2)C(=O)/C1=C\C=C\c1ccco1	22	55*	6	1	2	28
COc1ccc(CNC2CCC23CCC(C)CC3)cc1OC (centres undefined)	-2	.	.	.	.	.
O=C(CCN1C(=O)/C(=C/c2ccccc2)SC1=S)Nc1ccccn1	11	5	19	0	-2	.
O=[N+]([O-])c1cc([N+](=O)[O-])c2cc3ccccc3nc2c1	7	39*	25	-1	-2	10
N#C/C(=C(\O)Cc1ccccc1)c1nc2ccccc2[nH]1	7	7	3	-1	-2	.
Brc1ccc(C2Nc3cccc4cccc(c34)N2)o1	.	54*	10	2	8	8
SMILES	TDP2 inh	GSTO1 inh	Apaf1 inhib	PP5 inh	PP1 inh	GSTO1 inh conf	others
CN(C)c1ccc(O)c2c1CC1CC3[C@@H](N(C)C)C(=O)C(C(N)=O)=C(O)[C@]3(O)C(=O)C1=C2O (some centres undefined)	10	40*	-1	1	9	34
CC(OC(=O)c1ccc([N+](=O)[O-])s1)C(=O)Nc1ncc(Cl)cc1Cl (centres undefined)	-4	46*	34	-1	5	10
COc1ccc2ccc3c(c2c1)N=CC1(O3)N(C)c2ccccc2C1(C)C (centres undefined)	.	90*	13	2	3	5
Cc1cc(C)n(CCNC(=O)[C@H]2O[C@@H](n3cnc4c(N)ncnc43)[C@H](O)[C@@H]2O)n1	1	.	.	.	.	.
CCCCCN1CCCCC(NC(=O)c2cc(OC)c(OC)c(OC)c2)C1=O (centres undefined)	-3	.	.	.	.	.
CCCC(=O)N1CCC[C@]2(CC[C@H](CCC(=O)OCC)O2)C1	-2	.	.	.	.	.
Cc1ccc2oc(=O)c(/C=C(\O)c3cccs3)nc2c1	18	40*	-21	4	-1	7
CC(=O)Oc1cccc2c1C(=O)c1c(OC(C)=O)cc(C(=O)O)cc1C2=O	3	56*	2	2	-1	33
Cc1cccc([C@@H]2[C@@H]3C(=O)N(Cc4ccccc4)C(=O)[C@@H]3[C@]3(Cc4ccc(Cl)cc4)C(=O)N(c4cccc(Br)c4)C(=O)N23)c1	6	70*	11	0	-3	2
C/C(=N\Nc1nc2ccccc2c(=O)n1O)c1ccco1	-18	67*	8	1	4	25
Cc1ccc2nc(N3C(=O)C(O)=C(C(=O)c4cc5ccccc5o4)C3c3cccs3)sc2c1 (centres undefined)	.	-57	27	1	12	.
CN(C)c1ccc(CC2C(=O)Nc3ccccc32)cc1 (centres undefined)	-8	48*	29	-3	0	5
N#CC(=C=[N-])c1nc2ccccc2nc1-[n+]1cccc(NC(=O)c2cccs2)c1	-4	54*	19	-1	6	19
Nc1ccc2cc3ccc(N)cc3nc2c1	16	.	.	.	.	.
Cc1nc(NC(=O)c2ccccc2)sc1-c1cc(C(=O)N2CCOCC2)nn1Cc1ccccc1	4	.	.	.	.	.
O=[N+]([O-])c1cnc2ccccc2c1Sc1ccccc1	6	.	.	.	.	.
CCc1noc(C)c1C(=O)N1CCN(S(=O)(=O)c2ccc(Cl)cc2)CC1	-4	.	-8	0	-3	.
O=C1NN(c2ccccc2)C(=O)/C1=C/c1cccs1	3	63*	-4	0	3	11
COc1cc(CNc2ccc(N3CCCC3)cc2)cc(Cl)c1OC	13	59*	34	6	11	57*
CCCc1ccccc1OCCNS(=O)(=O)c1cc2c(cc1C)OCC(=O)N2	-8	43*	19	8	0	30
CC1=CC(=Nc2c(C)n(C)n(-c3ccccc3)c2=O)C=CC1=O	.	74*	43*	5	-3	41*
CCCCNC(=O)C[C@H]1C[C@@]2(C(=O)OC)C(=C[C@H](COCc3ccccc3)O[C@@H]2C)N(CCC2=CCCCC2)C1=O	-2	.	.	.	.	.
CCCC1=NN2C(=N)/C(=C\c3ccc(SCc4ccco4)o3)C(=O)N=C2S1	.	-93	25	-3	43*	.
CCOc1ccc(C2Nc3cccc4cccc(c34)N2)cc1OC	6	45*	22	1	-3	5
